Laboratory results taken from PubChem BioAssay.
The source made the active and inactive calls.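 Rule for the calls, unless noted: active = current rise at least 3 SD above the untreated control mean in each of two repeat wells; inactive = the rest.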

What follows are compounds tested against Potassium voltage-gated channel subfamily KQT member 2 (Rattus norvegicus) (UniProt O88943) (assay: KCNQ2 thallium flux enhancement – KCNQ2-CHO-K1 cells, selectivity assay for KCNQ1 potentiator project (AID 493009;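 active = mean duplicate potentiation above the buffer control mean plus 5 SD of buffer wells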;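 note: assay conditions were tuned for KCNQ1 rather than KCNQ2 modulators; signal is max minus min fluorescence divided by baseline after thallium stimulus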)). Details: FluxOR thallium flux fluorescence, at 10 µM; hits give high values, scaled: buffer 0, activator control 100.
Potassium voltage-gated channel subfamily KQT member 2 (Rattus norvegicus), sequence (O88943 whole entry, looked up): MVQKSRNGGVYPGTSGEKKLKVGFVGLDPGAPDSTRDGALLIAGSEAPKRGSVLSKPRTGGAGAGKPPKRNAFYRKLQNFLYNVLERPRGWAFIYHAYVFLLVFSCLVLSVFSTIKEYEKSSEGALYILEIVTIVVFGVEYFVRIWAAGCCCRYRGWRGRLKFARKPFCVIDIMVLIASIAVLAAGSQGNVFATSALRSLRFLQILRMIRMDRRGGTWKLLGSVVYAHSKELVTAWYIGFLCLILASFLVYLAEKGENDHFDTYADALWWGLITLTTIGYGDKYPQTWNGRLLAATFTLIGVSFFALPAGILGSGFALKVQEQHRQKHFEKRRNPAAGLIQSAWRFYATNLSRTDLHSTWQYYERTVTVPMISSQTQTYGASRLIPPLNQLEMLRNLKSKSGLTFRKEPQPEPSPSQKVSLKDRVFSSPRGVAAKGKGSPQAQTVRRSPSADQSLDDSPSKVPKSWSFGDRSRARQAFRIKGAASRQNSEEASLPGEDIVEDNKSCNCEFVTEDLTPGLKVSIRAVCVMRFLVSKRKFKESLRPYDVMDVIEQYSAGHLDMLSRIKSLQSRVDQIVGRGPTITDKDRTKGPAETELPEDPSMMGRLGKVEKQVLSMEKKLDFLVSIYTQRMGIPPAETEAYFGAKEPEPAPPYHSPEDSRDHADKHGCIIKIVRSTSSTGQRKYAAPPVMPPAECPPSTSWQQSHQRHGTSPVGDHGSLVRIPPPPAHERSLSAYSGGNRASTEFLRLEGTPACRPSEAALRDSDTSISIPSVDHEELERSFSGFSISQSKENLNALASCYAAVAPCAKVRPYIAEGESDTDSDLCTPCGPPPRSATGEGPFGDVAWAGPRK
`CCn1c2ccccc2c2cc(CC(N)=O)ccc21` was tested, and the outcome was “inactive”. For `CC(NC(=O)c1ccco1)C(=O)N(C)Cc1ccc(C(F)(F)F)cc1` (stereo not given), the outcome was “inactive”. For `C/C(=N\Nc1nc(C)c(C)s1)c1ccc([N+](=O)[O-])cc1`, the potentiation was 150% (active). With `COc1cccc(-c2nc(=S)c3c(o2)CCCC3)c1` the outcome was “inactive”. With `O=C(NC(=S)Nc1ccccc1)c1cncc(C#Cc2ccccc2)c1` the outcome was “inactive”. For `CN(C)CCCN(C(=O)CCOc1ccccc1)c1nc2c(F)cccc2s1`, the outcome was “inactive”. `Cc1cccc(OCc2n[nH]c(=S)n2C2CCCCC2)c1` was tested, and the outcome was “inactive”. With `COc1cc(OC)cc(-c2nnc(Nc3nc4c(F)cccc4s3)o2)c1` the outcome was “inactive”. With `O=C(NC1(O)C(=O)c2ccccc2C1=O)c1ccc(C(F)(F)F)cc1` the potentiation was 148% (active). For `Cn1c(O)c(N=NC(=S)Nc2ccccc2F)c2cc(S(=O)(=O)N3CCOCC3)ccc21`, the outcome was “inactive”. With `O=C(O)CCn1c(-c2ccccc2)cc2ccccc21` the outcome was “inactive”. For `S=c1[nH]nc(-c2ccco2)n1/N=C/C(Cl)=C/c1ccccc1`, the outcome was “inactive”. With `N#CC(c1ccccc1)c1ccc2c(C(F)(F)F)cc(C(F)(F)F)nc2n1` (stereo not given) the outcome was “inactive”. For `CCOC(=O)SC1=N/C(=C\c2ccc(N(C)C)cc2)C(=O)S1`, the outcome was “inactive”. For `NNc1nc2c(F)cc(F)cc2s1`, the outcome was “inactive”. `CCCCn1c(=O)[nH]c(=O)c2c1nc(Cn1ncc(Cl)c(Cl)c1=O)n2CCC` was tested, and the outcome was “inactive”. With `O=C(N/C(=C\c1ccc([N+](=O)[O-])cc1)C(=O)N1CCCCC1)c1ccco1` the outcome was “inactive”. For `O=C(CNC(=S)NC(=O)c1ccc(Br)o1)c1ccccc1`, the outcome was “inactive”. With `Cc1ccc(Nc2ccc([N+](=O)[O-])cn2)cc1Cl` the potentiation was 144% (active). In the case of `CCN(Cc1ccccc1)C1CCN(Cc2ccccc2)CC1`, the outcome is reported as “inactive”. With `Cc1ccc(/C(O)=C/C(=O)C(=O)NNC(=O)C(O)(c2ccccc2)c2ccccc2)cc1` the outcome was “inactive”. `S=c1[nH]nc(COc2ccccc2)n1/N=C/c1ccc(Cl)cc1Cl` was tested, and the outcome was “inactive”. In the case of `O=C(NC(=S)Nc1ccc(Cl)cn1)c1cccs1`, the outcome is reported as “inactive”. With `CSc1nc(SCC(=O)O)c2sc3nc(-c4ccccc4)c4c(c3c2n1)CCC4` the outcome was “inactive”. In the case of `O=C(NC(=S)Nc1ccc(CN2CCOCC2)cc1)c1ccc(-c2cccc(Cl)c2)o1`, the potentiation is reported as 144% (active). In the case of `Cn1c(SCC(=O)NC2CC2)nnc1-c1cccs1`, the outcome is reported as “inactive”. With `CCCOc1ccccc1NS(=O)(=O)c1ccc2[nH]c(=O)[nH]c2c1` the outcome was “inactive”. In the case of `O=C(NNc1cc(N2CCOCC2)nc(N2CCOCC2)n1)C12CC3CC(CC(C3)C1)C2`, the outcome is reported as “inactive”. `CCOc1cccc(/C=N/NC(=O)C2CCCC2)c1O` was tested, and the outcome was “inactive”. With `COc1ccc(C(=O)NNC(=O)C(=O)NCc2ccccc2)cc1` the potentiation was 144% (active). In the case of `CCCCNC(=O)CCc1c(C)nc2c(c(C)nn2-c2ccccc2)c1C`, the outcome is reported as “inactive”. For `Cn1c(=O)cc(NCc2ccccc2)[nH]c1=O`, the outcome was “inactive”. With `S=c1[nH]cnc2scc(-c3ccc(Br)cc3)c12` the potentiation was 147% (active). `COC(=O)C1=C(C)N(c2ccc(F)c(Cl)c2)C(=O)C1` was tested, and the outcome was “inactive”. With `COc1cccc(NC(=S)NC(=O)c2c(Cl)c(C)nn2C)c1` the outcome was “inactive”. With `CCN(CC)S(=O)(=O)c1ccc(NC(=O)c2cccnc2Cl)c(NC(=O)c2cccnc2Cl)c1` the potentiation was 242% (active). With `CCOC(=O)c1c(C)cccc1OCC(N)=O` the outcome was “inactive”. For `COCCOC(=O)/C(=C/c1ccc(OC(=O)c2ccccc2)cc1)C(C)=O`, the outcome was “inactive”. In the case of `Cc1cccc(C(=O)NC(=S)NNC(=O)COc2c(C)cccc2C)c1`, the potentiation is reported as 176% (active). `COc1ccc(C(=O)/C=C/C(=O)N(CC(=O)NC2CCCCC2)Cc2ccccc2)c(O)c1` was tested, and the outcome was “inactive”.

These compounds were tested against Potassium voltage-gated channel subfamily KQT member 1 (Homo sapiens) (UniProt P51787) (assay: KCNQ1 activators by electrophysiology – IonWorks patch clamp, KCNQ1-CHO cells, orthogonal assay for KCNQ1 potentiator project, confirmation (AID 493184)). Details: automated patch clamp current, at 10 µM; hits give high values.
Potassium voltage-gated channel subfamily KQT member 1 (Homo sapiens), sequence (P51787 whole entry, looked up): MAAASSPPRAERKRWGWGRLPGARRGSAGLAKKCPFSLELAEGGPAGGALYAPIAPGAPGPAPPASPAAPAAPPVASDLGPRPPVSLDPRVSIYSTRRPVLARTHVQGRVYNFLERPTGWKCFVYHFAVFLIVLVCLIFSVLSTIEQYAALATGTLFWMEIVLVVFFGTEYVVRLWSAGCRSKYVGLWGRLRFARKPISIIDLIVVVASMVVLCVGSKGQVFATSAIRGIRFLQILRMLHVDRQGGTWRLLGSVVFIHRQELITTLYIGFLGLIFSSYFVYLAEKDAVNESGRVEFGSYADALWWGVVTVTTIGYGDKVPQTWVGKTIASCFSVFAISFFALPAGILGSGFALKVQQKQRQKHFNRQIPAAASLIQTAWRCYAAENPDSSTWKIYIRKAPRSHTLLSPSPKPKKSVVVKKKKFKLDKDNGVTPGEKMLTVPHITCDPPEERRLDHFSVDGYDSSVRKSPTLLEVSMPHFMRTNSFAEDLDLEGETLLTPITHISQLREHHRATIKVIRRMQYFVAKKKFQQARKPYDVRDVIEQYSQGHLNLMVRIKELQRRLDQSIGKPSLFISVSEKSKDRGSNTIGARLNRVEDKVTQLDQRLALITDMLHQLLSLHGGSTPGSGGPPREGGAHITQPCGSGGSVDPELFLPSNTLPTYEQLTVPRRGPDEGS
Summary of the method: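 Material: KCNQ1-expressing CHO cells; doses: 10 µM final, single point; probe or stimulus: voltage step from -90 mV holding to +40 mV, 2,000 ms; signal: automated voltage clamp, amphotericin B perforated patch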
With `CCn1c2ccccc2c2cc(CC(N)=O)ccc21` the outcome was “inactive”. For `CC(NC(=O)c1ccco1)C(=O)N(C)Cc1ccc(C(F)(F)F)cc1` (stereo not given), the outcome was “inactive”. In the case of `C/C(=N\Nc1nc(C)c(C)s1)c1ccc([N+](=O)[O-])cc1`, the outcome is reported as “inactive”. In the case of `COc1cccc(-c2nc(=S)c3c(o2)CCCC3)c1`, the outcome is reported as “inactive”. With `O=C(NC(=S)Nc1ccccc1)c1cncc(C#Cc2ccccc2)c1` the outcome was “inactive”. With `CN(C)CCCN(C(=O)CCOc1ccccc1)c1nc2c(F)cccc2s1` the outcome was “inactive”. In the case of `Cc1cccc(OCc2n[nH]c(=S)n2C2CCCCC2)c1`, the outcome is reported as “inactive”. With `COc1cc(OC)cc(-c2nnc(Nc3nc4c(F)cccc4s3)o2)c1` the outcome was “inactive”. `O=C(NC1(O)C(=O)c2ccccc2C1=O)c1ccc(C(F)(F)F)cc1` was tested, and the outcome was “inactive”. `Cn1c(O)c(N=NC(=S)Nc2ccccc2F)c2cc(S(=O)(=O)N3CCOCC3)ccc21` was tested, and the outcome was “inactive”. With `O=C(O)CCn1c(-c2ccccc2)cc2ccccc21` the outcome was “inactive”. `S=c1[nH]nc(-c2ccco2)n1/N=C/C(Cl)=C/c1ccccc1` was tested, and the outcome was “inactive”. For `N#CC(c1ccccc1)c1ccc2c(C(F)(F)F)cc(C(F)(F)F)nc2n1` (stereo not given), the outcome was “inactive”. In the case of `CCOC(=O)SC1=N/C(=C\c2ccc(N(C)C)cc2)C(=O)S1`, the outcome is reported as “inactive”. In the case of `NNc1nc2c(F)cc(F)cc2s1`, the outcome is reported as “inactive”. For `CCCCn1c(=O)[nH]c(=O)c2c1nc(Cn1ncc(Cl)c(Cl)c1=O)n2CCC`, the outcome was “inactive”. With `O=C(N/C(=C\c1ccc([N+](=O)[O-])cc1)C(=O)N1CCCCC1)c1ccco1` the outcome was “inactive”. With `O=C(CNC(=S)NC(=O)c1ccc(Br)o1)c1ccccc1` the outcome was “inactive”. `Cc1ccc(Nc2ccc([N+](=O)[O-])cn2)cc1Cl` was tested, and the outcome was “inactive”. For `CCN(Cc1ccccc1)C1CCN(Cc2ccccc2)CC1`, the outcome was “inactive”. In the case of `Cc1ccc(/C(O)=C/C(=O)C(=O)NNC(=O)C(O)(c2ccccc2)c2ccccc2)cc1`, the outcome is reported as “inactive”. In the case of `S=c1[nH]nc(COc2ccccc2)n1/N=C/c1ccc(Cl)cc1Cl`, the outcome is reported as “inactive”. For `O=C(NC(=S)Nc1ccc(Cl)cn1)c1cccs1`, the outcome was “inactive”. In the case of `CSc1nc(SCC(=O)O)c2sc3nc(-c4ccccc4)c4c(c3c2n1)CCC4`, the outcome is reported as “inactive”. In the case of `O=C(NC(=S)Nc1ccc(CN2CCOCC2)cc1)c1ccc(-c2cccc(Cl)c2)o1`, the outcome is reported as “inactive”. In the case of `Cn1c(SCC(=O)NC2CC2)nnc1-c1cccs1`, the outcome is reported as “inactive”. In the case of `CCCOc1ccccc1NS(=O)(=O)c1ccc2[nH]c(=O)[nH]c2c1`, the outcome is reported as “inactive”. `O=C(NNc1cc(N2CCOCC2)nc(N2CCOCC2)n1)C12CC3CC(CC(C3)C1)C2` was tested, and the outcome was “inactive”. `CCOc1cccc(/C=N/NC(=O)C2CCCC2)c1O` was tested, and the outcome was “inactive”. For `COc1ccc(C(=O)NNC(=O)C(=O)NCc2ccccc2)cc1`, the outcome was “inactive”. With `CCCCNC(=O)CCc1c(C)nc2c(c(C)nn2-c2ccccc2)c1C` the outcome was “inactive”. In the case of `Cn1c(=O)cc(NCc2ccccc2)[nH]c1=O`, the outcome is reported as “inactive”. For `S=c1[nH]cnc2scc(-c3ccc(Br)cc3)c12`, the outcome was “inactive”. For `COC(=O)C1=C(C)N(c2ccc(F)c(Cl)c2)C(=O)C1`, the outcome was “inactive”. With `COc1cccc(NC(=S)NC(=O)c2c(Cl)c(C)nn2C)c1` the outcome was “inactive”. For `CCN(CC)S(=O)(=O)c1ccc(NC(=O)c2cccnc2Cl)c(NC(=O)c2cccnc2Cl)c1`, the outcome was “inactive”. With `CCOC(=O)c1c(C)cccc1OCC(N)=O` the outcome was “inactive”. `COCCOC(=O)/C(=C/c1ccc(OC(=O)c2ccccc2)cc1)C(C)=O` was tested, and the outcome was “inactive”. For `Cc1cccc(C(=O)NC(=S)NNC(=O)COc2c(C)cccc2C)c1`, the outcome was “inactive”. With `COc1ccc(C(=O)/C=C/C(=O)N(CC(=O)NC2CCCCC2)Cc2ccccc2)c(O)c1` the outcome was “inactive”.
